Experimental data published in the RNAGym collection of RNA variant scans (doi:10.1126/science.aae0568).
Fewer inactive variants are shown than the library holds.

B1: tRNA (parent)
chain: GUUCCGUUGGCGUAAUGGUAACGCGUCUCCCUCCUAAGGAGAAGACUGCGGGUUCGAGUCCCGUACGGAACG

Variants of: B1
Assay: yeast fitness relative to wild type (ratio to wild type); higher = fitter; tRNA-Arg(CCU), competitive growth, 37 C, YPD
Method in brief: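 Variants of the tRNA-Arg(CCU) gene, chemically synthesised with a 3% per-site mutation rate at 69 sites, were placed at the native genomic locus in Saccharomyces cerevisiae. The pooled strains were competed in YPD at 37°C for 24 hours in six parallel replicates. Gene amplicons from the start population and from each end population were read by 100-nucleotide paired-end sequencing. Darwinian fitness relative to wild type came from changes in genotype frequencies; genotypes needed ≥ 100 starting reads, and estimates < 0.5 were set to 0.5.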

Row | Variant | yeast fitness
1 | GUUCGGUUGGCGUAAUGGUAACGCGUCUCCCUCCUAAGGUGAAGACUGCGGGUUCGAGUCCCGUACGGAACG | 0.876
2 | GUUCGGUUGGCGUAAUGGUAACGCGUCUCCCUCCUAAGGGGAAGACUGCGGGUUCGAGUCCCGUACGGAACG | 0.755
3 | GUUCGGUUGGCGUAAUGGUAACGCGUCUCCCUCCUUAGGAGAAGACUGCGGGUUCGAGUCUCGUACGGAACG | ≤ 0.5
4 | GUUCGGUUGGGGUACUGGUAACGCGUCUCCCUCCUAAGGAGAAGUCUGUGGGUUCGAGUCCCGUACGGAACG | ≤ 0.5
5 | GUUCGGUUGGGGUAAUGGUAACGCGUCUCCCUCCUAAGGGGAAGACUGCGGGUUCGAGUGCCGUACGGAACG | 0.588
6 | GUUCGGUUGGCGUAAUGGUAACGCGUCUCCCUCCUAAGGAGAAGCCUGCGGGUUCGUGUCCCGUACGGAACG | ≤ 0.5
7 | GUUCGGUUGGCGUAAUGGUAACGCGUCUCCCUCCUAAGGAGUAGACUGCGGGUUCGAGUCCCAUACGGAACG | 0.531
8 | GUUCGGUUGGCGUAAUGGUAACGCGUCUCCCUCCUAGGGAGAAGACUGCGGGUUCGAGUCCCGUACGGAACG | 0.805
9 | GUUCGGUUGGCGUAAUGGUAACGCGUCUCCCUCCUAAGGAGAAGACUGCGGGUUCGAGUCCCGUCCGAAACG | 0.671
10 | GUUCGGUUGGGGUAAUGGUAACGCGUCUCCCUCCUAAGGAGGAGACUGCGGGUUCGAGUCCCGUACGAAACG | ≤ 0.5
11 | GUUCGGUUGGCGUAAUGGUAACGCGUCUCCCUCCUAAGGAGUAGACUGCGGGUUCGAGUCCCGUACGGACCG | 0.681
12 | GUUCGGUUGGCGUAAUGGUAACGCGUCUCCCUCCUAAGGAGACGACUGCGGGUUCGAGUCCCGUACAGAACG | 0.565
13 | GUUCGGUUGGCGUAAUGGUAACGCGUCUCCCUCCUAAGGAGCAGACUGCGGGUUCGCGUCCCGUACGUAACG | ≤ 0.5
14 | GUUCGGUUGGAGUAAUGGUAACGCGUCUCCCUCCUAAGGUGAAGACUGCGGGUUCGAGUCCCGCACGGAACG | 0.536
15 | GUUCGGUUGGCGUAAUGGUAACGCGUCUCCCUCCUAAGGAGAAGUCUGCGGGUUCGAGUCCUGUACGGAACG | 0.725
16 | GUUCGGUUGGCGUAAUGGUAACGCGUCUCCCUCCUAAGGUGGAGACUGCGGGAACGAGUCCCGUACGGAACG | ≤ 0.5
17 | GUUCGGUUGGGGUAAUGGUACCGCGUCUCCCUCCUAAGGAGAAGACUGCGGGUUCGAGUCCCGUACCGAACG | ≤ 0.5
18 | GUUCGGUUGGCGUAAUGGUAACGCGUCUCCCUCCUAAGGAGCAGACUGCGGGUUCGAGUACCGUACGGAACG | ≤ 0.5
19 | GUUCGGUUGGCGUAAUGGUAACGCGUCUCCCUCCUAAGGAGAAGCCUGCGGGUUCGAGUCCCGGACGGAACG | ≤ 0.5

Row | Variant | yeast fitness
20 | GUUCGGUUGGAGUAAUGGUAACGCGUCUCCCUCCUAAGGAGAAGAGUGCGGGUUCGAGUCCCGUACGGAACG | 0.639
21 | GUUCGGUUGGGGUUUUGGUAACGCGUCUCCCUCCUAAGGAGAAGACUGCGGGUUCGAGUCUCGUACGCAACG | ≤ 0.5
22 | GUUCGGUUGGCGUAAUGGUAACGCGUCUCCCUCCUAAGGAGAGGACUGCGGGUUCGAGUCCCGUACGGCACG | 0.615
23 | GUUCGGUUGGAGUAGUGAUAACGCGUCUCGCUCCUAAGGAGAAGACUGCGGGUUCGAGUCCCGUACGGAACG | 0.587
24 | GUUCGGUUGGCGUAAUGGUAUCGCGUCUACCUCCUAAGGAGAAGACUGCGGGUUCGAGUCCCGCACGGAACG | ≤ 0.5
25 | GUUCGGUUGGCGUAAUGGUAACGCGUCUCCCUCCUAAGGAGAAGACUGCGGGUUCGAGUCCCGUACGGAUCG | 0.812
26 | GUUCGGUUGGCGUAAUGGUAACGCGUCUCCCUCCUAAGGAGAAGACUGCGGGUUCGAGUCCCGUACGGACCG | 0.905
27 | GUUCGGUUGGCGUAAUGGUAACGCGUCUCCCUCCUAAGGAGAAGACUGCGGGUUCGAGUCCCGUUCGGAACG | 0.796
28 | GUUCGGUUGGAGUAGUGAUAACGCGUCUCGCUCCUAAGGAGAAGACUGCGGGUUCGAGUCCCGUACGAAACG | ≤ 0.5
29 | GUUCGGUUGGAGUAAAGGUAUCGCGUCUCCCUCCUAAGGAGAAGACUGCGGGUUCGAGUCCCGUACAGAACG | ≤ 0.5
30 | GUUCGGUUGGAGUGAUGGUAACGCCUCUGCCUCCUAAGGAGAAGACUGCGGGUUCCCGUCCCGUACGGAACG | ≤ 0.5
31 | GUUCGGUUGGAGUGAUGGUAACGCCUCUGCCUCCUAAGGAGAAGACUGCGGGUUCGAGUGCCGUACGGAACG | ≤ 0.5
32 | GUUCGGUUGGAGUGAUGGUAACGCCUCUGCCUCCUAAGGAGAAGACUGCGGGUUCGAGUACCGUACGGAACG | ≤ 0.5
33 | GUUCGGUUGGGGUAAUGGUAACGCGUCUCCCUCCUAAGGAGAAGACUGCGGGUUCGAGUCCCGUACGGAACG | 0.614
34 | GUUCGGUUGGCGUAAUGGUAUCACGUCUACCUCCUAUGGAGAAGACUGCGGGUUCGGGUCUCGUACGGAACG | 0.541
35 | GUUCGGUUGGCGUAAUGGUAACGCGUCUCCCUCCUAAGGAGUAGACUGCGGGUUCGAGUCCCGUACGAAACG | 0.582
36 | GUUCGGUUGGCGUAAUGGUAACGCGUCUCCCUCCUAAGGCGAAGACUGUGGGUUCGAGUCCCGUACGGAACG | ≤ 0.5
37 | GUUCGGUUGGCGUAAUGGUAACGCGUCUCCCUCCUAAGGAGCAGACUGCGGGUGCGAGUCCCGUACGGAACG | ≤ 0.5
